Laboratory results from ChEMBL document CHEMBL3044892, “Primary study on mode of action for macrocyclic fungicide candidates (7B3, D1) against Rhizoctonia solani Kuhn” (J Agric Food Chem, 2010).
In brackets after ≈: the same amount, converted by molar mass. Activity calls are given as the source filed them. The rule behind the calls is not given here.

Experiments:
[1] = system: Colletotrichum orbiculare; test: Fungicidal activity against Colletotrichum orbiculare assessed as inhibition rate; assay type: functional
Rhizoctonia solani [2] = test: Fungicidal activity against Rhizoctonia solani assessed as inhibition of intact mycelia respiration at 100 ug/mL by […]; assay type: functional
Method in brief: (§1)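 Intact R. solani mycelia from 5-day PD shake culture (25 C, 150 rpm), washed, resuspended at 50 mg fresh weight mL-1 in 0.1 M phosphate buffer pH 7.2 with 2% glucose; treated with 10 or 100 μg mL-1; O2 uptake by oxygraph at 25 C before and after addition; inhibition = (R0-R1)/R0 × 100; n = 3.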

Rhizoctonia solani [3] = test: Fungicidal activity against Rhizoctonia solani assessed as mycelia rough surface and formed irregular ramification or abnormal configuration at 50 ug/mL by scanning electron micrography; assay type: functional, organism-based
Method in brief: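 Hyphal tips (5 mm) cut from margins of R. solani colonies grown 3 days on PDA containing 0 or 50 μg mL-1 compound; glutaraldehyde (4%, 4 C) and osmium tetroxide fixation, graded acetone dehydration, critical-point drying, gold coating; imaged by SEM at 18-20 kV accelerating voltage.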

Sclerotinia sclerotiorum = test: Fungicidal activity against Sclerotinia sclerotiorum assessed as inhibition rate; assay type: functional
Rhizoctonia solani [4] = test: Fungicidal activity against Rhizoctonia solani assessed as disorganized organelles and decreased in the hyphae cytoplasm at 50 ug/mL by Transmission electron micrography; assay type: functional, organism-based
Method in brief: (§2)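 R. solani grown 3 days on PDA with 0 or 50 μg mL-1 test compound; 5 mm hyphal tips from colony margin fixed in 4% glutaraldehyde at 4 C, then 1% osmium tetroxide, acetone-dehydrated, Epon-embedded; thin sections double-stained with uranyl acetate and lead citrate, examined by TEM versus untreated control.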

Rhizoctonia solani [5] = test: Fungicidal activity against Rhizoctonia solani assessed as thicker hyphae and abnormally thickened walls of the septa at 50 ug/mL by Transmission electron micrography; assay type: functional, organism-based; method in brief: as §2
Verticillium dahliae = test: Fungicidal activity against Verticillium dahliae assessed as inhibition rate; assay type: functional
Alternaria kikuchiana [6] = test: Fungicidal activity against Alternaria kikuchiana Tanaka assessed as inhibition rate; assay type: functional
Fulvia fulva = test: Fungicidal activity against Passalora fulva Cooke Ciferri assessed as inhibition rate; assay type: functional
Rhizoctonia solani [7] = test: Fungicidal activity against Rhizoctonia solani assessed as disappearance of septal pore caps at 50 ug/mL by Transmission electron micrography; assay type: functional, organism-based; method in brief: as §2
Rhizoctonia solani [8] = test: Fungicidal activity against Rhizoctonia solani assessed as reduction in mycelia growth at 50 ug/mL; assay type: functional, organism-based
Rhizoctonia solani [9] = test: Fungicidal activity against Rhizoctonia solani assessed as inhibition rate; assay type: functional
Rhizoctonia solani [10] = test: Fungicidal activity against Rhizoctonia solani assessed as inhibition of intact mycelia respiration at 10 ug/mL by […]; assay type: functional; method in brief: as §1
Phyllosticta = test: Fungicidal activity against Phyllospicpa physaleos Sacc., by mycelium growth rate test; assay type: functional, organism-based
Rhizoctonia solani [11] = test: Fungicidal activity against Rhizoctonia solani assessed as prevention in cotton at 140 g/ha by field efficacy trail; assay type: functional
Alternaria kikuchiana [12] = test: Fungicidal activity against Alternaria kikuchiana by mycelium growth rate test; assay type: functional, organism-based
Rhizoctonia solani [13] = test: Fungicidal activity against Rhizoctonia solani by mycelium growth rate test; assay type: functional, organism-based
Botrytis cinerea = test: Fungicidal activity against Botryotinia fuckeliana by mycelium growth rate test; assay type: functional, organism-based
Rhizoctonia solani [14] = test: Fungicidal activity against Rhizoctonia solani assessed as induction of electrolyte leakage from hyphae at 50 ug/mL by cell membrane permeability assay; assay type: functional, organism-based

SMILES | inhibition at 100 µg/mL (Rhizoctonia solani [2]) | inhibition (Rhizoctonia solani [3]) | inhibition (Rhizoctonia solani [4]) | Activity (Rhizoctonia solani [5]) | inhibition (Rhizoctonia solani [8]) | inhibition at 10 µg/mL (Rhizoctonia solani [10]) | further results
F[B-](F)(F)F.O=C1CCCCCCCCCCC[NH2+]CCO1 | 3% | Active | Active | Active | Active | 1.67% | inhibition (INH) [1]: 73.2%; inhibition (INH) (Sclerotinia sclerotiorum): 85.7%; inhibition (INH) (Verticillium dahliae): 86.9%; inhibition (INH) (Alternaria kikuchiana [6]): 85.7%; inhibition (INH) (Fulvia fulva): 89.3%; Activity (Rhizoctonia solani [7]): Active; inhibition (INH) (Rhizoctonia solani [9]): 96%
CCCO/N=C1\CCCCCCCCCCC(=O)NCCC1 | 12.1% | Active | Active | Active | Active | 3.39% | EC50 (Phyllosticta): 1.9 µg/mL (≈ 6.12 µM); Activity (Rhizoctonia solani [11]): 64%; EC50 (Alternaria kikuchiana [12]): 1.2 µg/mL (≈ 3.86 µM); EC50 (Rhizoctonia solani [13]): 4.6 µg/mL (≈ 14.8 µM); EC50 (Botrytis cinerea): 8.6 µg/mL (≈ 27.7 µM)
CC(C)(C)C(=O)C(Oc1ccc(Cl)cc1)n1cncn1 (stereo unspecified) |  |  |  |  |  |  | Activity (Rhizoctonia solani [14]): inactive
CO/C=C(/C(=O)OC)c1ccccc1Oc1cc(Oc2ccccc2C#N)ncn1 [AZOXYSTROBIN] |  |  |  |  |  | 84.9% | 
